Screens (PubChem)
MPTP block: permeability transition pore inhibition; isolated mouse mitochondria, Ca2+ swelling absorbance, 30 min; inhibition, % at 10 µM; 1.4% of 360,000 active;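 active = inhibition of 50% or more, scaled per plate between neutral and stimulator controls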;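 also: 0% = DMSO wells given calcium and 100% = 1 mM EGTA wells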
Lmaj promast: Leishmania major promastigote growth inhibition; Leishmania major promastigotes, resazurin fluorescence viability; inhibition, % at 10 µM; 9% of 200,000 active; in the data active = inhibition above about 50%;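 also: promastigotes grown with compound for 44 hours at 28 °C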
DTT redox prof: compounds producing H2O2 with reducing agent – biochemical, NIH compound library profiling, artefact control for MLSCN library redox annotation, primary screen. AID 878. activation, % at 10 µM. DTT-dependent redox cycling H2O2, phenol red/HRP absorbance; 100% = 100 µM peroxide control, 0% = buffer. 0.03% of 200,000 active;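 active = activation of at least 50% relative to the plate's high and low controls in the primary single-dose screen; inactive = activation below 50%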;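 also: compound incubated with DTT at 0.8 mM final as the reducing agent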
Lipid droplet: modulators of hepatic lipid droplet formation. AML12 mouse hepatocytes, oleate lipid droplets, BODIPY imaging. inhibition, % at 6.5 µM. 0.4% of 240,000 active;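 active = lipid droplet intensity inhibited by at least 50%, with more than 500 cells counted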
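Material: mouse AML12 hepatocyte cell line, fixed after treatment; Timing: compound with oleate, overnight; Technique: high-content imaging of BODIPY-stained droplets and DAPI nuclei; Probe or stimulus: oleate, 100 µM final; Dosing: compound at 6.5 µM only.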
T cruzi inh: blocks replication of Trypanosoma cruzi. AID 1885. T. cruzi beta-gal in NIH3T3, luminescence, 90 h. inhibition, % (test concentration not listed). 1.4% of 300,000 active;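 active = mean inhibition across valid replicates above about 55%, limit read from the data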;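 also: signal also drops with host cell toxicity which is not excluded here; 0% = plate median of DMSO wells and 100% = zero luminescence signal; higher percent means less beta-gal luminescence so fewer parasites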
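System: NIH/3T3 fibroblasts plus reporter T. cruzi. Medium: DMEM plus 2% FBS. Probe or stimulus: 5000 reporter trypomastigotes per well. Compound: single 50 nL compound addition per well in DMSO. Incubation: co-culture of at least 90 h after 3 h attachment. Detection: GalScreen β-gal luminescence, detergent lysis, 60 min. Evaluation: parasite load inhibition, %.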
The depositor's hits bear a star; . = no result shown. Only a selection was taken, and hits are over-represented in it overall.

SMILES | MPTP block | Lmaj promast | DTT redox prof | Lipid droplet | T cruzi inh
COc1ccc(C2=Nn3c(nnc3C3CCCCC3)SC2)cc1OC | 1 | 50* | 0 | 20 | 7
Cc1c(C(=O)N(Cc2ccccc2)C2CCS(=O)(=O)C2)oc2ccccc12 (configuration not stated) | -2 | . | . | -5 | 11
O=C(Nc1ccc(CN2CCOCC2)cc1)c1ccc(-c2cc(Cl)ccc2Cl)o1 | 0 | 99* | 0 | 15 | 23
CSCC[C@@H](CO)NC(=O)[C@H]1O[C@@H](n2ccc(N)nc2=O)[C@H](O)[C@@H]1O | 0 | . | . | . | .
CCn1c(CCNC(=O)c2ccc(OC)cc2)nnc1SCc1ccc(Cl)cc1Cl | 0 | 91* | 0 | -5 | 15
Cc1ccc(-n2c(C)cc(C(=O)COc3c(CO)cc(F)cc3CO)c2C)cc1C | 16 | 19 | -1 | 0 | 30
CCn1c(-c2ccc(N)cc2)nc2ccccc21 | -1 | 18 | 0 | . | -24
CCN(CC)C(=O)CSc1nc(N)c2c3c(sc2n1)CC(C)CC3 (configuration not stated) | 2 | 64* | 0 | -7 | 13
O=C(COC(=O)COc1ccccc1)NC1CCCc2ccccc21 (configuration not stated) | 0 | -1 | 0 | 10 | -14
O=S(=O)(c1ccc(OCC(O)CN2CCc3ccccc3C2)cc1)N1CCOCC1 (configuration not stated) | 0 | 62* | 1 | -4 | 11
CC(C)[C@@H](NC(=O)C1CCC(CNC(=O)[C@H](Cc2ccccc2)NC(=O)OC(C)(C)C)CC1)C(=O)O (some centres not stated) | -1 | . | . | 18 | -10
O=C(Nc1ncccn1)c1ccc(Cl)c([N+](=O)[O-])c1 | 1 | . | . | 1 | -4
Cc1ncc([N+](=O)[O-])n1Cc1ccccc1 | -4 | 73* | 0 | 14 | -7
Cc1ccc(/C=N/NC(=O)CSc2nc3ccccc3c(=O)n2-c2ccccc2C)s1 | -19 | 14 | 0 | 0 | -1
CN(C)c1ccc(CNC(=O)c2cc(S(=O)(=O)N3CCOCC3)cn2C)cc1 | 1 | . | . | -1 | -1
Cc1ccc(S(=O)(=O)N(C)c2ccc(C(=O)NCc3cccnc3)cc2)cc1 | 0 | . | . | -12 | -7
Cc1ccc(S(=O)(=O)N(CC(=O)NCc2ccncc2)Cc2ccccc2F)cc1 | 1 | . | . | -26 | 8
Cc1ccc(CSc2nc3ccccc3c(=O)n2Cc2ccco2)cc1 | 24 | 62* | 0 | -4 | 24
NNC(=O)c1cc2ccccc2cc1O | 0 | 64* | 0 | 11 | -24
CCOc1ccc(C2CC(c3cccc(Cl)c3)n3nc(N)nc3N2)cc1 (configuration not stated) | 6 | 67* | 0 | -11 | 20
CC(C)(C)C(=O)/C=C/Nc1ccccc1O | 2 | 98* | 0 | -7 | 1
CC(C)CCNC(=O)C1CCN(c2nc3ccccc3o2)CC1 | -1 | 0 | 2 | . | 3
C1CCN(CCCNC2C3CC4CC(C3)CC2C4)C1 (configuration not stated) | 0 | 10 | 1 | 35 | 25
COc1c2c(c(CCC(=O)O)c3c1C=CC(C)(C)O3)OC(C)(C)C=C2 | 0 | . | . | . | .
CC(/C=C1\SC(=S)N(CCC(=O)Nc2nc(C)cs2)C1=O)=C\c1ccccc1 | 4 | . | . | -7 | 15
SMILES | MPTP block | Lmaj promast | DTT redox prof | Lipid droplet | T cruzi inh
Cc1ccccc1C(=O)NC(C(=O)Nc1nc2c(s1)CCCC2)C(C)C (configuration not stated) | 2 | 50* | -1 | -5 | 4
CCN1CCN(c2nc3c(c(=O)n(C)c(=O)n3C)n2Cc2cccc3ccccc23)CC1 | -1 | 13 | 0 | 10 | -9
COCCCNC(=S)Nc1ccc2nc(N3CCOCC3)cc(C)c2c1 | -1 | . | . | . | -7
c1ccc(CN2CCCC3(CCCN(Cc4nc(COc5ccccc5)no4)C3)C2)cc1 (configuration not stated) | 4 | 15 | -1 | -26 | 61*
O=C1c2ccccc2-n2c1nc1ccccc1c2=O | -2 | 100* | 0 | 10 | -2
C/C(=N\NC(=O)c1ccccc1Cl)c1ccccn1 | 0 | . | . | -136 | 55*
CC(C)(C)CC(=O)Nc1nnc(C(F)(F)F)s1 | -4 | 8 | 1 | 9 | -10
O=C(Nc1cc2c3c(c1)C1CCCC1CN3CC1CCCC21)c1ccccc1 (configuration not stated) | 1 | 97* | -3 | . | 60*
CCC(CC)NC(=O)Nc1ccccc1C(F)(F)F | 2 | . | . | -18 | -9
CSCCC(Nc1ccc(S(=O)(=O)N2CCOCC2)cc1[N+](=O)[O-])C(=O)OCC(=O)NCC(C)C (configuration not stated) | 5 | 65* | 0 | -2 | -9
O=C(Oc1ccc(Cl)c2cccnc12)N1CCOCC1 | 0 | -6 | 2 | . | -5
CCC(C)c1ccccc1OCCCCN1CCCC1 (configuration not stated) | 0 | 99* | 0 | -2 | 35
Cc1ccc(Nc2nc(N)nc(CN3CCN(Cc4ccc5c(c4)OCO5)CC3)n2)cc1Cl | -6 | 70* | 0 | . | 8
Oc1ccc(CN2CCCCC2)c2cccnc12 | -2 | 101* | -1 | -38 | 68*
O=C(NCCc1ccc(Cl)cc1)C1CCN(C(=O)c2ccc(F)cc2)CC1 | -2 | . | . | -9 | 10
CCCOc1ccc2ccccc2c1/C=N/n1c(C)nnc1-n1nc(C)cc1C | -4 | 51* | 2 | -4 | 3
C=CCn1c(=O)c2c3c(sc2n2c(Nc4ccc(C(=O)OCC)cc4)nnc12)CCCC3 | 8 | 94* | 0 | -2 | 24
NC(=S)N/N=C1\CC(n2nnn(-c3cccc(Cl)c3)c2=S)C2COC1O2 (configuration not stated) | -1 | 6 | -2 | 0 | 8
O=C(CN1C(=O)NC2(CCCCC2)C1=O)N1CCN(S(=O)(=O)/C=C/c2ccccc2)CC1 | 0 | . | . | . | -4
CCOC(=O)c1cc2c(=O)n3ccccc3nc2n(CCOC)c1=NC(=O)c1ccncc1 | 0 | 20 | 1 | -3 | 14
Cc1ccc(S(=O)(=O)N(C)CCCC(=O)NC(C)(C)C)cc1 | 0 | -2 | 1 | 16 | -4
CC1(c2ccccc2)NC(=O)N(CC(=O)N2CCN(S(=O)(=O)c3cccc(C(F)(F)F)c3)CC2)C1=O (configuration not stated) | 0 | . | . | . | .
COc1ccc2nc(Nc3nc(C)c(CCC(C)C)c(=O)[nH]3)nc(C)c2c1 | -1 | 99* | 0 | 14 | 45
CN1CCN(C(=O)OC2CC3CC2[C@H]2CCCCN2C3=O)CC1 (some centres not stated) | -2 | . | . | . | .
Cc1ccc(Cn2cnc3ccccc32)cc1 | 6 | 78* | 0 | -16 | 50
CCCC[n+]1ccn(-c2nc3ccccc3nc2[N-]S(=O)(=O)c2ccc(C)cc2)c1 | 0 | 99* | 0 | 20 | 12
Cc1ccc(-c2nc3cc(Br)cnc3nc2-c2ccc(C)cc2)cc1 | 7 | 26 | 0 | -2 | 58*
COc1cc(C(=O)NCCCN(C)C)ccc1OCC(=O)Nc1cccc(C(F)(F)F)c1 | -1 | 38 | -1 | 4 | 57*
COc1ccc(CN2CCCC(C(=O)N(C)Cc3ccccc3)C2)cc1OC (configuration not stated) | 0 | 86* | -1 | . | 38
Cc1ccc(-c2nc(NC(=O)c3nn(C)cc3[N+](=O)[O-])sc2C)cc1C | -2 | 6 | -2 | 7 | 64*
